Results as given in ChEMBL document CHEMBL5705905, “Pharmacological targeting of kinases MST1 and MST2 augments tissue repair and regeneration” (Sci Transl Med, 2016).
pKd: −log10 of the molar value. Calls of active or inactive are those of the source. The rule behind the calls is not given here.

Experiments:
[1] = system: Tyrosine-protein kinase ABL1 (Homo sapiens), P00519 [T315I]; assay: Inhibition of phosphorylated ABL1 T315I mutant (unknown origin) assessed as remaining activity at 1 uM by Kinome scan method relative to control
[2] = target: Tyrosine-protein kinase ABL2 (Homo sapiens) (UniProt P42684); assay: Inhibition of ABL2 (unknown origin) assessed as remaining activity at 1 uM by Kinome scan method relative to control
Method in brief: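 Active-site-dependent competition-binding (KINOMEscan) panel of 468 kinases, test compound at 1 μM (from a 10 mM DMSO stock). Read-out is ctrl% = (test signal − positive control signal)/(negative control signal − positive control signal) × 100. DMSO is the negative control (100%) and a control compound is the positive control (0%). Lower ctrl% means tighter binding.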

[3] = target: Calcium/calmodulin-dependent protein kinase type II subunit alpha (Homo sapiens) (UniProt Q9UQM7); assay: Inhibition of CAMK2A (unknown origin) assessed as remaining activity at 1 uM by Kinome scan method relative to control
Calcium/calmodulin-dependent protein kinase type II subunit alpha (Homo sapiens), sequence (Q9UQM7 whole entry): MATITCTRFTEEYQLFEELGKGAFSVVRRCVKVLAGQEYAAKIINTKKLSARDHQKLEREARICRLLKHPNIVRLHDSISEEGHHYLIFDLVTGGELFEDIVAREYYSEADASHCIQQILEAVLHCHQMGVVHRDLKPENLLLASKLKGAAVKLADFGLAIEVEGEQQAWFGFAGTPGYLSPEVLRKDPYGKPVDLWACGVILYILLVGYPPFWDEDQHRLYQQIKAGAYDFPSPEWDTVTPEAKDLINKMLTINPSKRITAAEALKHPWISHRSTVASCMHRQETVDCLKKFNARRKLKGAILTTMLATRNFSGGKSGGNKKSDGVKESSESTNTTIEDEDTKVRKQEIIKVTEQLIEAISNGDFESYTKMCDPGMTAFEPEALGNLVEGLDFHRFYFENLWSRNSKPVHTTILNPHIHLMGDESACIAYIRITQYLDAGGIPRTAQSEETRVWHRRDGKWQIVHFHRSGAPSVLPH
Method in brief: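 Active-site-dependent competition-binding profiling (KINOMEscan) at 1 μM against a 468-kinase panel; compound supplied from a 10 mM DMSO stock. Read-out is ctrl% = (test signal − positive control signal)/(negative control signal − positive control signal) × 100. DMSO is the negative control (100%) and a control compound the positive control (0%). Lower ctrl% means tighter binding.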

[4] = target: Epithelial discoidin domain-containing receptor 1 (Homo sapiens) (UniProt Q08345); assay: Inhibition of DDR1 (unknown origin) assessed as remaining activity at 1 uM by Kinome scan method relative to control
[5] = target: Myotonin-protein kinase (Homo sapiens) (UniProt Q09013); assay: Inhibition of DMPK (unknown origin) assessed as remaining activity at 1 uM by Kinome scan method relative to control
[6] = target: Dual specificity tyrosine-phosphorylation-regulated kinase 1A (Homo sapiens) (UniProt Q13627); assay: Inhibition of DYRK1A (unknown origin) assessed as remaining activity at 1 uM by Kinome scan method relative to control
[7] = target: G protein-coupled receptor kinase 3 (Homo sapiens) (UniProt P35626); assay: Inhibition of GRK3 (unknown origin) assessed as remaining activity at 1 uM by Kinome scan method relative to control
[8] = target: Serine/threonine-protein kinase haspin (Homo sapiens) (UniProt Q8TF76); assay: Inhibition of HASPIN (unknown origin) assessed as remaining activity at 1 uM by Kinome scan method relative to control
Serine/threonine-protein kinase haspin (Homo sapiens), sequence (Q8TF76 whole entry): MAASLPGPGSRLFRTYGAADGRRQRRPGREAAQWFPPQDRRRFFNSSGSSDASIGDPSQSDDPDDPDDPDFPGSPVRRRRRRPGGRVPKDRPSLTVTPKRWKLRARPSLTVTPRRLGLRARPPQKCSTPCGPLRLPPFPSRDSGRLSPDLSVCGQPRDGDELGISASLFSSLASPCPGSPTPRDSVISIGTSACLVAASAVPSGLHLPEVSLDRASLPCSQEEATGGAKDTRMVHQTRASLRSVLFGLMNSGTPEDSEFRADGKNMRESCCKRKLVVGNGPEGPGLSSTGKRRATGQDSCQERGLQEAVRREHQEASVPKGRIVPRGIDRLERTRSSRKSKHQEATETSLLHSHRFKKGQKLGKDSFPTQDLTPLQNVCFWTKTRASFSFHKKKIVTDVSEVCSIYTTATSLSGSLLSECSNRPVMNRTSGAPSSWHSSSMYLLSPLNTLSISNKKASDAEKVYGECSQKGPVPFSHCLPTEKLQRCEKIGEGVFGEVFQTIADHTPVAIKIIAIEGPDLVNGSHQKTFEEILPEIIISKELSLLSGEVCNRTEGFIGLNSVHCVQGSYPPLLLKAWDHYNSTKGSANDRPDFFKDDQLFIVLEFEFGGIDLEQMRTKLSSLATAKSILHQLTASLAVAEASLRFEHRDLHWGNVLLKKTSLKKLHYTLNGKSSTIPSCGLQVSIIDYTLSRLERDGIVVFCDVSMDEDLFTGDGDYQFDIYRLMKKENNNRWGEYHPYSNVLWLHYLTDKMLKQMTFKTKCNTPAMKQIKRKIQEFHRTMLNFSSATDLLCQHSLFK

[9] = system: Leucine-rich repeat serine/threonine-protein kinase 2 (Homo sapiens), Q5S007 [G2019S]; assay: Inhibition of LRRK2 G2019S mutant (unknown origin) assessed as remaining activity at 1 uM by Kinome scan method relative to control
Leucine-rich repeat serine/threonine-protein kinase 2 (Homo sapiens), Q5S007 [G2019S], sequence (Q5S007 whole entry G2019S): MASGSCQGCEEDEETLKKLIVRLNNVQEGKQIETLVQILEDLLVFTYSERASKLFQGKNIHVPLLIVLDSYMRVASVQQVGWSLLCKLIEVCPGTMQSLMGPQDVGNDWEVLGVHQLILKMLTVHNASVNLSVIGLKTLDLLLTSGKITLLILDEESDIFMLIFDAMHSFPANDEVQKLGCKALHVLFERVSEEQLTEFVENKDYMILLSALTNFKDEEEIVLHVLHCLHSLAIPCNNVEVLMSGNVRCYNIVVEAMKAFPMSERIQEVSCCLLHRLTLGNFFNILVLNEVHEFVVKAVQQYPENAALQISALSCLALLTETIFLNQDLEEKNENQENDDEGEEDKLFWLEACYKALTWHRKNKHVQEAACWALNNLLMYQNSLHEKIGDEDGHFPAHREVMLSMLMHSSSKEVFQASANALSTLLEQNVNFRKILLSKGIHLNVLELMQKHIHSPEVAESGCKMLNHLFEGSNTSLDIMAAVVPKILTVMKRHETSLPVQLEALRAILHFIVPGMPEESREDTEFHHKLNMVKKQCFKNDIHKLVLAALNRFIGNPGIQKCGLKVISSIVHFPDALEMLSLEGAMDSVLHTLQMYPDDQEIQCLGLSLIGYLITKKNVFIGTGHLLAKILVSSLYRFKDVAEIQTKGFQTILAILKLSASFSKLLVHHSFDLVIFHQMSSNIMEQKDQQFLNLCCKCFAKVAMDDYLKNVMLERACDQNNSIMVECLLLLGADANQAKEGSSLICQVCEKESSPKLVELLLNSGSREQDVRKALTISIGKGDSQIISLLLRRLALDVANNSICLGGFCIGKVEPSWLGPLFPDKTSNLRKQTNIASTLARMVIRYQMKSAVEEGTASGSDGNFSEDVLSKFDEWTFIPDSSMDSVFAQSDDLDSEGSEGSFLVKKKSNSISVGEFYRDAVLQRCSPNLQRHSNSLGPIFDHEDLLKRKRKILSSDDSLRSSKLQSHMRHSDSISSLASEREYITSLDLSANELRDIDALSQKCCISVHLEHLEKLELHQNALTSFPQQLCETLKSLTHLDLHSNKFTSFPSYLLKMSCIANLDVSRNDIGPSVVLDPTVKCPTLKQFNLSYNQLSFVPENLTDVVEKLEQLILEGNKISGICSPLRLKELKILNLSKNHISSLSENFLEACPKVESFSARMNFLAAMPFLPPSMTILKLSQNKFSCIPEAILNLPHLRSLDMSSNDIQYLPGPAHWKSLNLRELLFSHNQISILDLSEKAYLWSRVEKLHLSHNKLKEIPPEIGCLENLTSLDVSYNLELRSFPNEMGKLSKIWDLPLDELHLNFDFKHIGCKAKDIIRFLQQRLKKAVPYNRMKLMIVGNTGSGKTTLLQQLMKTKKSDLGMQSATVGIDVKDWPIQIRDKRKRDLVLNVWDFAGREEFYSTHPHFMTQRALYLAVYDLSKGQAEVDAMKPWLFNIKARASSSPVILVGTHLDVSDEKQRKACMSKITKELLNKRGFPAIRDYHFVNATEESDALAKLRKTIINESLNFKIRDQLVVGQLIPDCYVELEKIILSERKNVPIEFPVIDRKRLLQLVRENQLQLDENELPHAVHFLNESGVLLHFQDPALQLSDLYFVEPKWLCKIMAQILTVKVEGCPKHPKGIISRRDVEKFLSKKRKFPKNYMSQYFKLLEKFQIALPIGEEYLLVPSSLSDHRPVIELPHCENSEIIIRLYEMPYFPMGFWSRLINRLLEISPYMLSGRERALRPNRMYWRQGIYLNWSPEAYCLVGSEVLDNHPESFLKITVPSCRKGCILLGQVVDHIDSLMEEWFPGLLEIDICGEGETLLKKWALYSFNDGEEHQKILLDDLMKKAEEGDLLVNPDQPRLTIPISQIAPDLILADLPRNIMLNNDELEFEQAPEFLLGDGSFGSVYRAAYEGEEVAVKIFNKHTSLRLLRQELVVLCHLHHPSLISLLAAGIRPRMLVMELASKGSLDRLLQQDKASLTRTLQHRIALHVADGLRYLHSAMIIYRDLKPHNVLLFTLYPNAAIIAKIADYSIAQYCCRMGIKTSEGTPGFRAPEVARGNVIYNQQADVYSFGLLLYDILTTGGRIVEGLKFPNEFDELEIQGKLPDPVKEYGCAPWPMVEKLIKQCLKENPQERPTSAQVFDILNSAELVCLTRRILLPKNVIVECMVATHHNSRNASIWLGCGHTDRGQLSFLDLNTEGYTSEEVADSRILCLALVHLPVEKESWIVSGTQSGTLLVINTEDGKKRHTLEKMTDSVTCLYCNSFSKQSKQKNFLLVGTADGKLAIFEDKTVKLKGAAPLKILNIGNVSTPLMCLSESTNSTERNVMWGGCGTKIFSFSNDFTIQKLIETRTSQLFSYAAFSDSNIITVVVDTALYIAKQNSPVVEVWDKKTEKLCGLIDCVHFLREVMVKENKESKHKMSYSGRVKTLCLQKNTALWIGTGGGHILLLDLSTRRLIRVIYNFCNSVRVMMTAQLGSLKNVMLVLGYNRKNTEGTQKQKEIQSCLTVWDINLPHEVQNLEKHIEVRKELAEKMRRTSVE

[10] = target: Mitogen-activated protein kinase kinase kinase 3 (Homo sapiens) (UniProt Q99759); assay: Inhibition of MAP3K3 (unknown origin) assessed as remaining activity at 1 uM by Kinome scan method relative to control
[11] = target: Serine/threonine-protein kinase MARK1 (Homo sapiens) (UniProt Q9P0L2); assay: Inhibition of MARK1 (unknown origin) assessed as remaining activity at 1 uM by Kinome scan method relative to control
[12] = target: Maternal embryonic leucine zipper kinase (Homo sapiens) (UniProt Q14680); assay: Inhibition of MELK (unknown origin) assessed as remaining activity at 1 uM by Kinome scan method relative to control
[13] = system: Hepatocyte growth factor receptor (Homo sapiens), P08581 [Y1235D]; assay: Inhibition of MET Y1235D mutant (unknown origin) assessed as remaining activity at 1 uM by Kinome scan method relative to control
[14] = target: Serine/threonine-protein kinase PAK 2 (Homo sapiens) (UniProt Q13177); assay: Inhibition of PAK2 (unknown origin) assessed as remaining activity at 1 uM by Kinome scan method relative to control
[15] = target: Platelet-derived growth factor receptor beta (Homo sapiens) (UniProt P09619); assay: Inhibition of PDGFRbeta (unknown origin) assessed as remaining activity at 1 uM by Kinome scan method relative to control
[16] = target: Phosphatidylinositol 4-kinase beta (Homo sapiens) (UniProt Q9UBF8); assay: Inhibition of PIK4CB (unknown origin) assessed as remaining activity at 1 uM by Kinome scan method relative to control
[17] = target: 1-phosphatidylinositol 3-phosphate 5-kinase (Homo sapiens) (UniProt Q9Y2I7); assay: Inhibition of PIKFYVE (unknown origin) assessed as remaining activity at 1 uM by Kinome scan method relative to control
[18] = target: RAF proto-oncogene serine/threonine-protein kinase (Homo sapiens) (UniProt P04049); assay: Inhibition of RAF1 (unknown origin) assessed as remaining activity at 1 uM by Kinome scan method relative to control
[19] = target: Serine/threonine-protein kinase 36 (Homo sapiens) (UniProt Q9NRP7); assay: Inhibition of STK36 (unknown origin) assessed as remaining activity at 1 uM by Kinome scan method relative to control
[20] = target: Serine/threonine-protein kinase tousled-like 1 (Homo sapiens) (UniProt Q9UKI8); assay: Inhibition of TLK1 (unknown origin) assessed as remaining activity at 1 uM by Kinome scan method relative to control
[21] = target: Serine/threonine-protein kinase 32A (Homo sapiens) (UniProt Q8WU08); assay: Inhibition of YANK1 (unknown origin) assessed as remaining activity at 1 uM by Kinome scan method relative to control
Serine/threonine-protein kinase 32A (Homo sapiens), sequence (Q8WU08 whole entry): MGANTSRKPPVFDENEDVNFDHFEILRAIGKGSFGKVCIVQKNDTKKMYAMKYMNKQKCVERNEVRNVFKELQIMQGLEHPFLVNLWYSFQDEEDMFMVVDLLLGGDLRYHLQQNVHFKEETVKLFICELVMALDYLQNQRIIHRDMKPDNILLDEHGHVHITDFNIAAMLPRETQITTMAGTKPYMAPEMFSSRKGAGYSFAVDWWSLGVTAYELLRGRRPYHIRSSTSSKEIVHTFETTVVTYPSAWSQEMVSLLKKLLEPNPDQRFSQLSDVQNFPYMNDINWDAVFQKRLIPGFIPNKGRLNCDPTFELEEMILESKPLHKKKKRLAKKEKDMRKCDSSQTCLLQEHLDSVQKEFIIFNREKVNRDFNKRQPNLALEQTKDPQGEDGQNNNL

[22] = target: Serine/threonine-protein kinase 26 (Homo sapiens, UniProt Q9P289); assay: Binding affinity to MST4 (unknown origin) assessed as dissociation constant
Serine/threonine-protein kinase 26, sequence (Q9P289 whole entry): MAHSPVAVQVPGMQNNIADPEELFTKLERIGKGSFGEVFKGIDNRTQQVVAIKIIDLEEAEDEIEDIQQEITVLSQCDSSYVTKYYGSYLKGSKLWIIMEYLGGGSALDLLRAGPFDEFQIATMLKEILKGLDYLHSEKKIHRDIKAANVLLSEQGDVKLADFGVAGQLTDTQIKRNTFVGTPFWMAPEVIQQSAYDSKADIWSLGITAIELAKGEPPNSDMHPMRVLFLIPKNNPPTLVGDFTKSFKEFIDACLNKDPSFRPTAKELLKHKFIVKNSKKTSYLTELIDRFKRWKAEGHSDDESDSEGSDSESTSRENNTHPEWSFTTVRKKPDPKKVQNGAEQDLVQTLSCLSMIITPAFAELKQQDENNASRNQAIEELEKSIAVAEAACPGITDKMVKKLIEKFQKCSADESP

[23] = system: HepG2; assay: Induction of apoptosis in human HepG2 cells assessed as viable cells at 3 uM by annexinV staining (Rvb =95.0 %); format: functional; conditions: read-out: Activity
[24] = system: HepG2; assay: Inhibition of Flag-tagged MST1 D109A mutant (unknown origin) in human HepG2 cells assessed as MOB1 phosphorylation level at 3 uM by immunoblot analysis; format: cell-based
[25] = system: Mus musculus; assay: Protection against human hepatocyte transplanted FRG mouse assessed as increase in FAH level at 1 mg/kg, ip administrated once a daily for 28 days by H&E staining based immunohistochemical analysis; format: functional, organism-based; conditions: Liver, time 28.0 day
[26] = Toxicity in APAP induced liver injury in mouse assessed as cancer cell growth at 1 mg/kg, ip administered for > 10 months; format: organism-based; conditions: in vivo, 7300 h

For CN1C(=O)c2sccc2N(C)c2nc(Nc3ccc(S(N)(=O)=O)cc3)ncc21, the Activity [1] was 1.6%, the Activity [2] was 96% and the Activity [3] was 77%. It also gave an Activity [4] of 63%, an Activity [5] of 100% and an Activity [6] of 81%. The Activity [7] was 87%, the Activity [8] was 96% and the Activity [9] was 28%. For the same compound, the Activity [10] was 2%, the Activity [11] was 92% and the Activity [12] was 100%. For the same compound, the Activity [13] was 83%, the Activity [14] was 84% and the Activity [15] was 90%. The Activity [16] was 65%, the Activity [17] was 64% and the Activity [18] was 80%. For the same compound, the Activity [19] was 100%, the Activity [20] was 100% and the Activity [21] was 100%. For the same compound, the pKd [22] was 7.80, the viability at 3 µM [23] was 95% and the inhibition [24] was “Active”. For the same compound, the Activity [25] was “Active” and the Activity [26] was “Non-Toxic”.
